This note sets out measurements from ChEMBL document CHEMBL1152353, “Pyrimido[5,4-e][1,2,4]triazine-5,7(1H,6H)-dione derivatives as novel small molecule chaperone amplifiers” (Bioorg Med Chem Lett, 2009).

The target of series [1] is T1, Heat shock factor protein 1 (Homo sapiens) (UniProt Q00613).
T1 sequence (whole entry): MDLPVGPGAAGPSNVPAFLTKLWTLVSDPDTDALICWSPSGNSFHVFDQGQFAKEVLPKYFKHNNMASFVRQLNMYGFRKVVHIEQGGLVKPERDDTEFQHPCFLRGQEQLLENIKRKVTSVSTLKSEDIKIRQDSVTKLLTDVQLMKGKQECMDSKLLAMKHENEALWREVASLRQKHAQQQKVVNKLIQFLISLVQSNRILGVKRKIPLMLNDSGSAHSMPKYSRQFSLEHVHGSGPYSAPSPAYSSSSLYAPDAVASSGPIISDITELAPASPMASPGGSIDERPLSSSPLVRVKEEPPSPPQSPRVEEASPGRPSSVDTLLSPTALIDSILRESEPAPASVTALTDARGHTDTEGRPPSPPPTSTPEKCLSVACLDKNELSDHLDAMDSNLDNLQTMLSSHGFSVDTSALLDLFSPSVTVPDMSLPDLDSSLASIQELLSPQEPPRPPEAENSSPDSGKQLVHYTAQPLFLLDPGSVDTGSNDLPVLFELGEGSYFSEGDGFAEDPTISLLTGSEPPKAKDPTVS
The experiment in a line: Amplification of HSF1 transcriptional activity in human HeLa cells assessed as granule formation pretreated for 3 hrs by immunocytochemical staining. The class given is cell-based. Put shortly: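 HeLa cells pretreated with compound 1 h, then mild heat shock 41 °C for 2 h, no recovery; control arm pretreated 3 h at 37 °C without heat shock. Compound diluted 200-fold, 0.3 to 80 µM range.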

Series [2] deals with SK-N-SH. As to the kind of experiment: Cytoprotection against rotenone stress-induced toxicity in human SK-N-SH cells after 48 hrs by MTS assay. The class given is functional, cell-based. The conditions noted are these: Homo sapiens, SK-N-SH, 48 h; read-out: EC50. The gist of the method:
(§1)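 SK-N-SH neuroblastoma cells (within passage 6) seeded in DMEM with 0.1% FBS for 18 h, then fresh medium with 200 nM rotenone (final) plus compound, 0.019 to 10 µM. Incubated 48 h, then MTS viability read. Cytoprotection expressed as viability increase over the rotenone DMSO control; EC50 = concentration giving half-maximal protection. Data averaged over multiple tests.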
A general note: Tetrazolium dyes change colour on reduction, which living cells bring about.

Series [3] relates to SK-N-SH. As to the kind of experiment: Cytoprotection against rotenone stress-induced toxicity in human SK-N-SH cells assessed as increase in cell viability after 48 hrs by MTS assay relative to control. Also on record: concentration or dose not given beside the values. The format is functional. Put shortly:
as §1

Series [4] can be described thus: Therapeutic index, ratio of CC50 for human SK-N-SH cells to EC50 for human SK-N-SH cells. To be noted: read-out: Ratio CC50/EC50. The format is cell-based.
Series [5] in a line: (§2) Cytotoxicity against human HeLa cells after 72 hrs by MTS assay. The format is cell-based. The conditions noted are these: HeLa cells. Put shortly: (§3)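 HeLa (8000 cells/well) or SK-N-SH (14,000 cells/well) cells seeded in DMEM with 10% FBS for 18 h. Compound added at 1:200 dilution, final 0.3 to 80 µM, 0.5% v/v DMSO. Exposure 72 h, then MTS/PMS for 4 h, SDS to 1.4% w/v, absorbance at 492 nm. CC50 = concentration giving half-maximal cytotoxicity.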

The nature of series [6]: Cytotoxicity against human SK-N-SH cells after 72 hrs by MTS assay. The format is cell-based. Put shortly: as §3
Series [7] in a line: Therapeutic index, ratio of […]. The format is cell-based. The conditions noted are these: read-out: FC.
Series [8] concerns SK-N-SH. The experiment in a line: Cytoprotection against rotenone stress-induced toxicity in human SK-N-SH cells at 0.16 uM after 48 hrs by MTS assay. The class given is functional. The gist of the method:
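SK-N-SH cells (within passage 6) seeded in DMEM with 0.1% FBS for 18 h, then fresh medium with rotenone (final 200 nM) plus compound (range from 0.019 up to 10). Incubated 48 h, viability by MTS; cytoprotection as viability increase over DMSO-plus-rotenone control.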

Series [9] concerns SH-SY5Y. As to the kind of experiment: Cytoprotection against oxygen-glucose deprivation-induced cytotoxicity in human SH-SY5Y cells at 0.5 uM after 28 hrs by MTS assay. The class given is functional. The gist of the method:
(§4)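 SH-SY5Y cells plated on collagen I-coated wells, grown 16–24 h in complete medium, washed twice in deoxygenated glucose- and serum-free medium; compound added within 1 h before OGD. Chambers flushed with 95% N₂/5% CO₂, residual O₂ <1%, held at 37 °C for 28 h. MTS viability; cytoprotection = (MTS_compound − MTS_DMSO)/MTS_DMSO × 100% versus OGD DMSO control.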

The test system of series [10] is SH-SY5Y. As to the kind of experiment: Cytoprotection against oxygen-glucose deprivation-induced cytotoxicity in human SH-SY5Y cells at 1 uM after 28 hrs by MTS assay. The format is functional. The gist of the method:
as §4

Series [11] concerns SH-SY5Y. The experiment in a line: Cytoprotection against oxygen-glucose deprivation-induced cytotoxicity in human SH-SY5Y cells at 2.5 uM after 28 hrs by MTS assay. The format is functional. The gist of the method: as §4
In series [12] the test system is HeLa. As to the kind of experiment: Cytotoxicity against human HeLa cells at 80 uM after 72 hrs by MTS assay. The class given is cell-based. Put shortly:
as §3

In series [13] the test system is HeLa. Described as §2. The format is cell-based. The conditions noted are these: hela, 72 h. Put shortly: as §3
In series [14] the test system is SK-N-SH. As to the kind of experiment: Cytoprotection against rotenone stress-induced toxicity in human SK-N-SH cells assessed as increase in cell survival at 0.625 after 48 hrs by MTS assay relative to control. The format is functional. The gist of the method:
as §1

Calls of active or inactive are those of the source. The rule behind the calls is not given here.

Take `CCn1nc(-c2ccc(C)s2)nc2c(=O)n(C)c(=O)nc1-2`: the outcome in [1] was inactive. For the same compound, the EC50 in series [2] came out at 1.33 µM. Besides, the Activity in series [3] is 50%. The selectivity ratio in series [4] is ≤ 48; in series [7], ≤ 7. Further, the cytotoxic concentration (CC50) at 72 h came out at 22.2 µM in series [5] and 63.5 µM in series [6].

`CC1=C(O)C(=O)C=C2C1=CC=C1[C@@]2(C)CC[C@@]2(C)[C@@H]3C[C@](C)(C(=O)O)CC[C@]3(C)CC[C@]12C` [CELASTROL]: the Activity in series [8] is given as 24%; in series [3] it was 24%; in [9], 8%; in series [10], 18%; in series [11] it was -22%. In addition, the CC50 at 72 h in [5] stood at 3 µM; in series [6], 1.6 µM.

Take `CCCCn1nc(-c2nc3ccccc3[nH]2)nc2c(=O)n(C)c(=O)nc1-2`: the values for the Activity in [12], in series [3] and in series [13] were 76%, 59% and “Not Active”, respectively. Moreover, in [1], the result was inactive. The EC50 in [2] turned out to be 1.9 µM. This compound showed a cytotoxic concentration (CC50) at 72 h in [6] of 13.1 µM.

For the compound `CCCCn1nc(-c2ccc3ccccc3n2)nc2c(=O)n(C)c(=O)nc1-2`, the Activity in series [14] was 103%; in series [3] it was 71%. Moreover, the result in series [1] was inactive. Also, the half-maximal effective concentration (EC50) in series [2] is 0.29 µM. Besides, the CC50 at 72 h stood at 9.5 µM in series [5] and 4 µM in series [6].

For orientation: EC50 means the concentration giving half of the maximal effect. The CC50 is the concentration at which the toxic effect on the cells reaches its halfway point.
